Source: ChEMBL document CHEMBL4346672, “Antimicrobial and KPC/AmpC inhibitory activity of functionalized benzosiloxaboroles” (Eur J Med Chem, 2019)
Converted amounts (≈) assume the structure as drawn. The source made the active and inactive calls. No cut-off for these calls is given here.

Legend:
Staphylococcus aureus [1] = experiment: Antibacterial activity against Staphylococcus aureus ATCC 6538P assessed as diameter of zone inhibition measured after 18 hrs by CLSI disc diffusion method; format: functional
In short: (§1)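 Disc diffusion on Mueller-Hinton II agar. Compounds dissolved in DMSO. Strains stored at -80 °C and subcultured twice on tryptic soy agar before testing. Inhibition zones read after 35 °C, 18 h.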

Pseudomonas aeruginosa [2] = experiment: Antibacterial activity against Pseudomonas aeruginosa ATCC 27853 measured after 18 hrs by CLSI broth dilution method; format: functional; conditions: ATCC 27853, 18 h
In short: (§2)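 Broth MIC in Mueller-Hinton II broth following CLSI, compounds dissolved in DMSO. Strains subcultured twice on tryptic soy agar before testing. Growth read after 35 °C, 18 h.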

[3] = Dissociation constant, pKa1 of compound in 0.1 M NaOH by potentiometric analysis; format: physicochemical
[4] = tested on: Meyerozyma guilliermondii; experiment: Antifungal activity against Candida guilliermondii IBA 155 assessed as decrease in fungal cell growth at 0.78 to 12.5 mg/L incubated for 24 hrs by CLSI broth dilution method; format: functional; conditions: IBA 155, 24 h
In short: (§3)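 Yeast broth dilution in RPMI 1640 with 2% glucose, compounds in DMSO. Yeasts pre-grown on Sabouraud dextrose agar. Growth read after 35 °C, 24 h.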

Pichia kudriavzevii [5] = experiment: Antifungal activity against Candida krusei ATCC 6258 assessed as decrease in fungal cell growth at 0.78 to 12.5 mg/L incubated for 24 hrs by CLSI broth dilution method; format: functional; conditions: ATCC 6258, 24 h; in short: as §3
Saccharomyces cerevisiae = experiment: Antifungal activity against Saccharomyces cerevisiae ATCC 9763 assessed as decrease in fungal cell growth at 0.78 to 12.5 mg/L incubated for 24 hrs by CLSI broth dilution method; format: functional; conditions: ATCC 9763, 24 h
In short: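 Yeast strain subcultured on Sabouraud dextrose agar for 24–48 h at 30 °C before testing. Compounds dissolved in DMSO.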

Candida albicans = experiment: Antifungal activity against Candida albicans ATCC 90028 assessed as diameter of zone inhibition incubated for 24 hrs by CLSI disc diffusion method; format: functional
In short: (§4)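 Yeast disc diffusion on Mueller-Hinton agar supplemented with 2% glucose and 0.5 mg/L methylene blue. Compounds in DMSO. Yeasts subcultured on Sabouraud dextrose agar before testing. Zones read after 35 °C, 24 h.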

Candida parapsilosis = experiment: Antifungal activity against Candida parapsilosis ATCC 22019 assessed as diameter of zone inhibition incubated for 24 hrs by CLSI disc diffusion method; format: functional; in short: as §4
Candida tropicalis = experiment: Antifungal activity against Candida tropicalis IBA 171 assessed as diameter of zone inhibition incubated for 24 hrs by CLSI disc diffusion method; format: functional; in short: as §4
[6] = tested on: Meyerozyma guilliermondii; experiment: Antifungal activity against Candida guilliermondii IBA 155 assessed as diameter of zone inhibition incubated for 24 hrs by CLSI disc diffusion method; format: functional; in short: as §4
Pichia kudriavzevii [7] = experiment: Antifungal activity against Candida krusei ATCC 6258 assessed as diameter of zone inhibition incubated for 24 hrs by CLSI disc diffusion method; format: functional; in short: as §4
Staphylococcus aureus [8] = experiment: Antibacterial activity against Staphylococcus aureus ATCC 6538P measured after 18 hrs by CLSI broth dilution method; format: functional; in short: as §2
[9] = tested on: Staphylococcus epidermidis; experiment: Antibacterial activity against Staphylococcus epidermidis ATCC 12228 measured after 18 hrs by CLSI broth dilution method; format: functional; conditions: ATCC 12228, 18 h; in short: as §2
Enterococcus faecalis = experiment: Antibacterial activity against Enterococcus faecalis ATCC 29212 measured after 18 hrs by CLSI broth dilution method; format: functional; conditions: ATCC 29212, 18 h; in short: as §2
[10] = tested on: Staphylococcus epidermidis; experiment: Antibacterial activity against Staphylococcus epidermidis ATCC 12228 assessed as diameter of zone inhibition measured after 18 hrs by CLSI disc diffusion method; format: functional; in short: as §1
Enterococcus faecium = experiment: Antibacterial activity against Enterococcus faecium ATCC 6057 assessed as diameter of zone inhibition measured after 18 hrs by CLSI disc diffusion method; format: functional; in short: as §1
Bacillus subtilis = experiment: Antibacterial activity against Bacillus subtilis ATCC 6633 assessed as diameter of zone inhibition measured after 18 hrs by CLSI disc diffusion method; format: functional; in short: as §1
Escherichia coli [11] = experiment: Antibacterial activity against Escherichia coli ATCC 25922 measured after 18 hrs by CLSI broth dilution method; format: functional; conditions: ATCC 25922, 18 h; in short: as §2
Klebsiella pneumoniae [12] = experiment: Antibacterial activity against Klebsiella pneumoniae ATCC 13883 measured after 18 hrs by CLSI broth dilution method; format: functional; conditions: ATCC 13883, 18 h; in short: as §2
Proteus mirabilis [13] = experiment: Antibacterial activity against Proteus mirabilis ATCC 12453 measured after 18 hrs by CLSI broth dilution method; format: functional; conditions: ATCC 12453, 18 h; in short: as §2
Acinetobacter baumannii [14] = experiment: Antibacterial activity against Acinetobacter baumannii ATCC 19606 measured after 18 hrs by CLSI broth dilution method; format: functional; conditions: ATCC 19606, 18 h; in short: as §2
Escherichia coli [15] = experiment: Antibacterial activity against Escherichia coli ATCC 25922 assessed as diameter of zone inhibition measured after 18 hrs by CLSI disc diffusion method; format: functional; in short: as §1
Enterobacter cloacae [16] = experiment: Antibacterial activity against Enterobacter cloacae DSM 6234 assessed as diameter of zone inhibition measured after 18 hrs by CLSI disc diffusion method; format: functional; in short: as §1
Pseudomonas aeruginosa [17] = experiment: Antibacterial activity against Pseudomonas aeruginosa ATCC 27853 assessed as diameter of zone inhibition measured after 18 hrs by CLSI disc diffusion method; format: functional, organism-based; in short: as §1
Acinetobacter baumannii [18] = experiment: Antibacterial activity against Acinetobacter baumannii ATCC 19606 assessed as diameter of zone inhibition measured after 18 hrs by CLSI disc diffusion method; format: functional; in short: as §1
Burkholderia cepacia = experiment: Antibacterial activity against Burkholderia cepacia ATCC 25416 assessed as diameter of zone inhibition measured after 18 hrs by CLSI disc diffusion method; format: functional; in short: as §1
[19] = tested on: Bordetella bronchiseptica; experiment: Antibacterial activity against Bordetella bronchiseptica ATCC 4617 assessed as diameter of zone inhibition measured after 18 hrs by CLSI disc diffusion method; format: functional; in short: as §1
Escherichia coli [20] = experiment: Antibacterial activity against Escherichia coli ATCC 25922 assessed as fold reduction of MIC in presence of efflux pump inhibitor PAbetaN incubated for 18 hrs by CLSI broth microdilution method; format: functional
In short: (§5)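 MICs determined with and without PAβN at 50 mg/L in Mueller-Hinton broth containing 1 mM MgSO₄. 2-fold serial dilutions per CLSI. Fold change taken from the paired MICs after 35 °C, 18 h.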

Klebsiella pneumoniae [21] = experiment: Antibacterial activity against Klebsiella pneumoniae ATCC 13883 assessed as fold reduction of MIC in presence of efflux pump inhibitor PAbetaN incubated for 18 hrs by broth microdilution method; format: functional; in short: as §5
Proteus mirabilis [22] = experiment: Antibacterial activity against Proteus mirabilis ATCC 12453 assessed as fold reduction of MIC in presence of efflux pump inhibitor PAbetaN incubated for 18 hrs by broth microdilution method; format: functional; in short: as §5
Enterobacter cloacae [23] = experiment: Antibacterial activity against Enterobacter cloacae DSM 6234 assessed as fold reduction of MIC in presence of efflux pump inhibitor PAbetaN incubated for 18 hrs by broth microdilution method; format: functional; in short: as §5
Serratia marcescens [24] = experiment: Antibacterial activity against Serratia marcescens ATCC 13880 assessed as fold reduction of MIC in presence of efflux pump inhibitor PAbetaN incubated for 18 hrs by broth microdilution method; format: functional; in short: as §5
Acinetobacter baumannii [25] = experiment: Antibacterial activity against Acinetobacter baumannii ATCC 19606 assessed as fold reduction of MIC in presence of efflux pump inhibitor PAbetaN incubated for 18 hrs by broth microdilution method; format: functional; in short: as §5
Serratia marcescens [26] = conditions: ATCC 13880

MIC (Pseudomonas aeruginosa [2]) [µg/mL] | pKa [3] | MIC [4] [µg/mL] | MIC (Pichia kudriavzevii [5]) [µg/mL] | MIC (Saccharomyces cerevisiae) [µg/mL] | MIC (Staphylococcus aureus [8]) [µg/mL] | MIC [9] [µg/mL] | MIC (Enterococcus faecalis) [µg/mL] | MIC (Escherichia coli [11]) [µg/mL] | MIC (Klebsiella pneumoniae [12]) [µg/mL] | MIC (Proteus mirabilis [13]) [µg/mL] | Structure (SMILES) | diameter of the inhibition zone (DIZ) (Staphylococcus aureus [1]) [mm] | diameter of the inhibition zone (DIZ) (Candida albicans) [mm] | diameter of the inhibition zone (DIZ) (Candida parapsilosis) [mm] | diameter of the inhibition zone (DIZ) (Candida tropicalis) [mm] | diameter of the inhibition zone (DIZ) [6] [mm] | diameter of the inhibition zone (DIZ) (Pichia kudriavzevii [7]) [mm] | diameter of the inhibition zone (DIZ) [10] [mm] | diameter of the inhibition zone (DIZ) (Enterococcus faecium) | diameter of the inhibition zone (DIZ) (Bacillus subtilis) [mm] | also measured
> 400 | 7.3 | 25 (≈ 118 µM) | 25 (≈ 118 µM) | 6.25 (≈ 29.4 µM) | 50 (≈ 235 µM) | 25 (≈ 118 µM) | 100 (≈ 471 µM) | 400 (≈ 1880 µM) | 400 (≈ 1880 µM) | > 400 | C[Si]1(C)OB(O)c2ccc(Cl)cc21 | 20 | 28 | 18 | 15 | 30 | 26 | 33 | 14 mm | 34 | MIC (Acinetobacter baumannii [14]): 400 µg/mL (≈ 1880 µM); diameter of the inhibition zone (DIZ) (Escherichia coli [15]): inactive; diameter of the inhibition zone (DIZ) (Enterobacter cloacae [16]): inactive; diameter of the inhibition zone (DIZ) (Pseudomonas aeruginosa [17]): inactive; diameter of the inhibition zone (DIZ) (Acinetobacter baumannii [18]): 13 mm; diameter of the inhibition zone (DIZ) (Burkholderia cepacia): 11 mm; diameter of the inhibition zone (DIZ) [19]: 11 mm; fold change (FC) (Escherichia coli [20]): 64; fold change (FC) (Klebsiella pneumoniae [21]): 32; fold change (FC) (Proteus mirabilis [22]): 4; fold change (FC) (Enterobacter cloacae [23]): 64; fold change (FC) (Serratia marcescens [24]): 16; fold change (FC) (Acinetobacter baumannii [25]): 16; DIZ (Serratia marcescens [26]): inactive
> 400 | 6.8 | 6.25 (≈ 29.2 µM) | 50 (≈ 234 µM) | 3.12 (≈ 14.6 µM) | 50 (≈ 234 µM) | 50 (≈ 234 µM) | 400 (≈ 1870 µM) | > 400 | > 400 | 400 (≈ 1870 µM) | C[Si]1(C)OB(O)c2cc(F)c(F)cc21 | 34 | 16 | 18 | 13 | 30 | 17 | 28 | inactive | 25 | MIC (Acinetobacter baumannii [14]): > 400 µg/mL; diameter of the inhibition zone (DIZ) (Escherichia coli [15]): inactive; diameter of the inhibition zone (DIZ) (Enterobacter cloacae [16]): inactive; diameter of the inhibition zone (DIZ) (Pseudomonas aeruginosa [17]): inactive; diameter of the inhibition zone (DIZ) (Acinetobacter baumannii [18]): inactive; diameter of the inhibition zone (DIZ) (Burkholderia cepacia): inactive; diameter of the inhibition zone (DIZ) [19]: inactive; fold change (FC) (Escherichia coli [20]): 32; fold change (FC) (Klebsiella pneumoniae [21]): 4; fold change (FC) (Proteus mirabilis [22]): 2; fold change (FC) (Enterobacter cloacae [23]): 32; fold change (FC) (Serratia marcescens [24]): 4; fold change (FC) (Acinetobacter baumannii [25]): 8; DIZ (Serratia marcescens [26]): inactive
